LMPTP block – LMPTP (human) inhibition; AID 651560; 360,000 tested, 0.22% active; recombinant LMPTP-A, OMFP fluorogenic substrate, fluorescence intensity; inhibition, % at 20 µM; P24666;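 active = compounds that cut the enzyme signal by at least half of the control window in the single-dose screen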
Target sequence (P24666 whole entry, looked up): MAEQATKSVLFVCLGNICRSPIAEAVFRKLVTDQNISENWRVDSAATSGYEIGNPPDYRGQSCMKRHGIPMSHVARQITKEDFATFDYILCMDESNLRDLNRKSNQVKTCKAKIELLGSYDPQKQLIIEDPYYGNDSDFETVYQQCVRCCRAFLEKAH
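Assay system: LMPTP-A enzyme. Input: 0.625 nM LMPTP-A final. Probe or stimulus: 400 µM OMFP. Compound dosing: single 20 µM dose. Schedule: 50 min dark incubation at room temperature. Detection: fluorescence intensity of OMFP turnover product. Read-out: percent inhibition versus substrate-only and uninhibited controls. Benchmarks: no-enzyme low control, uninhibited high control.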
Scp1 inh – inhibitors of human Scp-1 phosphatase. Q9GZU7. Recombinant Scp1, phosphopeptide, malachite green phosphate absorbance. inhibition, % at 20 µM. 340,000 tested, 0.88% active;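 active = inhibition above about 50% at 20 µM, limit read from the data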
Target sequence (Q9GZU7 76-261 limits assumed): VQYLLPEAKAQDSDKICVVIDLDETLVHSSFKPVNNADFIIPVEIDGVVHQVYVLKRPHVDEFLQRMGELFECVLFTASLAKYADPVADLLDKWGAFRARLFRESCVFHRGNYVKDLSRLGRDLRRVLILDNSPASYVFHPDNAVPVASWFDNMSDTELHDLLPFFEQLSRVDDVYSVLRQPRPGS
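Incubation: 45 min enzyme reaction at room temperature / System: truncated SCP-1 phosphatase (76-261aa) / Reagent: Phospho 17-mer peptide substrate / Buffer or medium: Acidic Tris acetate buffer with magnesium and detergent / Signal: absorbance at 630 nm / Doses: one concentration, 20 µM, with 1.0% DMSO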
STEP block – blocks human striatal-enriched tyrosine phosphatase | AID 588621 | recombinant STEP, OMFP fluorogenic substrate, fluorescence | 360,000 tested, 0.25% active | P54829 | inhibition, % at 20 µM;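 active = inhibition at 20 µM, scaled per plate between control wells, above about 37%, limit read from the data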
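Material: STEP (striatal-enriched tyrosine phosphatase) enzyme, cell-free; Compound dosing: 20 µM single dose in 1% DMSO; Technique: fluorescence read at 480 nm ex / 540 nm em; Times: reaction 20 min, ambient temperature; Medium: 50 mM Bis-Tris pH 6.0 with 2.5 mM DTT and 0.005% Tween 20; Also added: OMFP at 25 µM.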
PP5 inh – blocks human protein phosphatase 5 activity; P53041; purified PP5c, OMFP substrate fluorescence; inhibition, % at 6.7 µM; 320,000 tested, 0.18% active;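 active = inhibition above the campaign's mean inhibition across all tested compounds plus 3 SD, cut at about 9.5% in these data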
PP1 inh – blocks human PP1-alpha phosphatase, a PP5 counter-screen; purified PP1alpha, OMFP fluorescence; inhibition, % at 6.7 µM; 320,000 tested, 0.9% active; AID 2235;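 active = inhibition above the mean inhibition of all tested compounds plus 3 SD, computed separately for each screening campaign, cut at about 15% in these data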
Target sequence (P62136 whole entry, looked up): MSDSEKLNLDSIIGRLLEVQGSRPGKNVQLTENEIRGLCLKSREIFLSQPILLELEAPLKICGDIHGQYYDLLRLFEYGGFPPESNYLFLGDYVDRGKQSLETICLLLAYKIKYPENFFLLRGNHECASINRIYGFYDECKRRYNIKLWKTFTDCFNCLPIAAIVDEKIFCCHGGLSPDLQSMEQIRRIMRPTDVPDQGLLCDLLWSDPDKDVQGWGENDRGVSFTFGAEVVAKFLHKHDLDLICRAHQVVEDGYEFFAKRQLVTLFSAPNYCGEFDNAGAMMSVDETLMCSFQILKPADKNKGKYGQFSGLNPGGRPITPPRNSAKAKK
Large screens that a line does not name were inactive. Compounds with a hit are over-represented: about 1.9% of the library has one in this group of screens.

N#C/C(=C\c1ccc(-c2ccc(C(=O)O)cc2)o1)C(=O)Nc1ccc(F)cc1	Scp1 inh 69.2
CC1(C)S[C@@H]2[C@H](NC(=O)COc3ccccc3)C(=O)N2C1C(=O)OCc1cc2ccccc2n1S(=O)(=O)c1ccccc1 (stereo partly drawn)	PP1 inh 25.2 (no result: LMPTP block, Scp1 inh, STEP block)
CC(C)C[C@@H](COCc1ccc([N+](=O)[O-])cc1)N1CCN(C(=O)c2ccc(C(F)(F)F)cc2)CCC1=O	none (no result: Scp1 inh, STEP block, PP5 inh, PP1 inh)
O=C(COc1ccc(F)cc1)Nc1cc(S(=O)(=O)N2CCCCC2)ccc1N1CCCCC1	PP1 inh 16
COc1ccccc1C(=O)NS(=O)(=O)c1ccc(C)cc1	none (no result: PP5 inh, PP1 inh)
CCOc1ccccc1NC(=O)c1ccc(OCC)c([N+](=O)[O-])c1	none
Cc1ccc(N=Nc2c(N)[nH]n3c(=O)cc(-c4ccccc4)nc23)cc1	LMPTP block 70
COc1ccc(Oc2cc(NN3CCCCC3)c([N+](=O)[O-])cc2[N+](=O)[O-])cc1OC	none
O=c1c2ccccc2c(/C=N/c2nnc(Cc3ccccc3)s2)c(O)n1-c1ccc(Cl)cn1	none
Cc1ccc(C(=O)Nc2ccc3c(c2)nc2n3CCSC2)cc1	none
Cc1ccc(Nc2nc3ccccc3o2)cc1F	none
N#CC1=C(N)OC2=C(C(=O)CC(c3ccco3)C2)C1c1ccc(OCc2c(F)cccc2Cl)cc1 (stereo not drawn)	LMPTP block 65
O=C1C(=Cc2ccc(Br)o2)C(=O)c2ccccc21	LMPTP block 78.4, Scp1 inh 65.5, STEP block 95.8
COc1ccc(N(CC(=O)N/N=C/c2cccs2)S(=O)(=O)c2ccccc2)cc1	none
N=C(N)c1ccc(OCCCCCOc2ccc(C(=N)N)cc2)cc1	LMPTP block 57.8
COCCCNc1cc(C)nc2ccccc12	none
O=C(c1ccc(-c2cc3ccccc3oc2=O)cc1)N1CCN(c2ccc(Cl)cc2[N+](=O)[O-])CC1	PP1 inh 16
Nc1nc(N2CCN(C(=O)c3ccco3)CC2)nc2ccccc12	none
CC(=O)NCCc1nc2cc(NC(=O)c3ccccc3C)ccc2n1C	none
COc1ccc(CCNC(=S)Nc2ccc(C)cc2C)cc1	none
COc1cc(C2Nc3cccc4cccc(c34)N2)cc(OC)c1O	PP1 inh 36
Cc1cc(NCCCCCCCNc2cc(C)nc3cc([N+](=O)[O-])ccc23)c2ccc([N+](=O)[O-])cc2n1	LMPTP block 91.0 (no result: PP5 inh, PP1 inh)
CCCc1nc2c(=O)n(C)c(=O)nc-2n(C)n1	LMPTP block 71.5, STEP block 75.6 (no result: PP5 inh, PP1 inh)
CC1(C)C(/C=C/C=C/C=C/C=C2\N(CCCCS(=O)(=O)O)c3ccc4ccccc4c3C2(C)C)=[N+](CCCCS(=O)(=O)[O-])c2ccc3ccccc3c21	PP1 inh 59.2
O=C(O)c1ccc(N=Nc2c(O)[nH]c3cc(Cl)ccc23)cc1	Scp1 inh 56.3
Nc1c(C(=O)N/N=C/c2ccc(OCc3ccccc3)cc2)cnn1-c1ccccc1	LMPTP block 50
O=C(CSc1nc(-c2ccc(F)cc2)cc(C(F)(F)F)n1)NCc1cccs1	none
Cc1cnc(NC(=O)c2cc3c(s2)CCCC3)s1	none
COc1ccc(CNC2CC(C)N(C)CC2C)cc1OC (stereo not drawn)	LMPTP block 53
O=C(CSc1nnc(-c2ccncc2)n1-c1ccccc1)Nc1ccc(C(=O)O)cc1	none
O=C(C=P(c1ccccc1)(c1ccccc1)c1ccccc1)c1ccccc1-c1ccccc1C(=O)C=P(c1ccccc1)(c1ccccc1)c1ccccc1	LMPTP block 58.6 (no result: PP5 inh, PP1 inh)
CSC1=N/C(=C\c2ccccc2F)C(=O)S1	none
O=[N+]([O-])c1ccc(/C=C/C2=NN(c3ccccc3)C(c3ccco3)C2)o1 (stereo not drawn)	Scp1 inh 78.9 (no result: PP5 inh, PP1 inh)
NC1=NC(=O)/C(=C\c2ccco2)S1	Scp1 inh 63
CN(C)c1ccc(/C=C/c2cc[n+](C)cc2)cc1	Scp1 inh 96
O=C(ONc1ccc(N=NC(=O)c2ccccc2O)cc1)c1ccccc1	Scp1 inh 91
CCOc1cc(C2C(C#N)=C(N)OC(C)=C2C(C)=O)c(Br)c(Br)c1OC(C)C (stereo not drawn)	none
C=CC#CC[N+]1(CC#Cc2ccccc2)CCOCC1	LMPTP block 52 (no result: PP5 inh, PP1 inh)
Cc1ccccc1NC(=O)c1ccc(F)c(S(=O)(=O)N2CCN(c3ccccn3)CC2)c1	none
N#Cc1c(N2C(=O)Nc3ccccc3N2O)sc2c1CCCCCC2	none
CCOc1ccc(C2C(C(=O)c3ccc(C)o3)=C(O)C(=O)N2Cc2cccnc2)cc1 (stereo not drawn)	PP1 inh 15
O=C(NCc1ccc(Cl)cc1)C1CCN(C(=O)c2ccco2)CC1	none
Cc1ccccc1NC(=O)NCc1cccnc1	none
Cc1ccc(OCCCN2C(=O)C(=O)c3cc(C)ccc32)cc1	PP1 inh 17
CCn1c(SCC(=O)Nc2cccc(NC(=O)c3ccco3)c2)nnc1-c1cccs1	none
C(=N\n1c2ccccc2c2ccccc21)/c1ccccc1	none
N=C1C(c2nc3ccccc3s2)=C(O)CN1C1CCC(O)CC1 (stereo not drawn)	none (no result: LMPTP block, STEP block)
CC1(C)CC(=O)c2c(nc(SCC(=O)Nc3nsc(-c4ccccc4)n3)c(C#N)c2-c2ccccc2)C1	PP1 inh 16
O=C(/C=C/c1ccc(F)cc1)NC(=S)NNC(=O)c1cnccn1	Scp1 inh 68.8
O=C(CC1C(=O)NCCN1C(=O)c1ccc([N+](=O)[O-])cc1)Nc1ccc(F)cc1 (stereo not drawn)	none
C[C@@H]1CC=C[C@H]2[C@H]1C(=O)N(Cc1ccccc1)[C@H]2c1ccc(F)c(-c2ccc(N(C)C)cc2)c1	PP1 inh 16
OC(Cn1ccnc1)c1ccc(Cl)cc1Cl (stereo not drawn)	none
Cc1cc(NC(=O)CSCC(=O)OCC(=O)c2ccc(Br)cc2)no1	none (no result: Scp1 inh, PP5 inh, PP1 inh)
CC1(C)S[C@@H]2[C@H](NC(=O)COc3ccccc3)C(=O)N2C1C(=O)OCC1CCCCC1 (stereo partly drawn)	none
Cc1c(OCC(=O)N[C@@H](Cc2ccccc2)C(=O)O)ccc2c1oc(=O)c1ccccc12	PP1 inh 15
CC(=O)CCc1c[nH]c2c(C(=O)O)cccc12	none
O=C1CCCN1CCCNC(=S)Nc1ccc(Nc2ccccc2)cc1	none
Cn1c(CCN2CCN(c3ccccn3)CC2)nc2cc(NC(=O)COc3ccc([N+](=O)[O-])cc3)ccc21	LMPTP block 71
O=C(O)/C(=C\c1ccc(Cl)c([N+](=O)[O-])c1)c1ccc(S(=O)(=O)N2CCCC2)s1	Scp1 inh 66

Compound activity: PubChem, several laboratories
